Converted amounts (≈) assume the structure as drawn. “And” between values parts separate entries of the source, which are not always exact repeats. Equal values may be shown once.
How the values were obtained:
[1] = system: Hep G2 cells; assay: MTT cytotoxic assay; type: cell-based; conditions: for IC50: Homo sapiens, HepG2, 24 h, read-out: Hep G2 cells IC50
In short: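 Hep G2 cells (Pasteur Institute of Iran) seeded at 10,000 cells/well and grown 24 h at 37 °C, 5% CO2. Extract and fractions were tested at 12.5–200 μg/mL for 24 h. MTT was then added for 4 h at 37 °C, and formazan was dissolved in DMSO and read at 570 nm. IC50 came from plots of growth inhibition against concentration; mean ± SD of triplicates.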

[2] = DPPH radical scavenging activity assay; type: biochemical; conditions: 30 min at 37 °C, absorbance 517 nm; mean ± SD of triplicate
In short: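 20 µL of sample (6.25–3200 μg/mL solutions) mixed with 200 µL methanolic DPPH and kept dark at 37 °C for 30 min; absorbance read at 517 nm. Blanks held sample plus MeOH; controls held MeOH plus DPPH. Percent inhibition was calculated from control and blank absorbances. Quercetin was the standard; triplicate runs.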

[3] = ABTS radical cation scavenging assay; type: biochemical; conditions: absorbance 734 nm after 15 minutes; mean ± SD of triplicate
In short: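 ABTS radical cation made by mixing aqueous ABTS diammonium salt with ammonium persulfate, then kept dark at room temperature for 16 h. It was diluted with ethanol to A734 0.70 ± 0.05. 200 µL radical solution was added to 20 µL of samples at a range of concentrations, and A734 was read after 15 min. IC50 reported as mean ± SD of three replicates.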

[4] = FRAP assay; type: biochemical; conditions: absorbance 593 nm; mean ± SD of triplicate
In short: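 FRAP reagent: 300 mM acetate buffer pH 3.6, 10 mM TPTZ in 40 mM HCl and 20 mM FeCl3·6H2O at 10:1:1, held dark at 37 °C for 10 min. 20 µL sample (6.25–3200 μg/mL solutions) was added to 180 µL pre-warmed reagent; controls held MeOH. Absorbance was read at 593 nm, and the FRAP value was calculated against the control; triplicate analysis.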

[5] = NO radical scavenging; type: biochemical; conditions: for NO scavenging ability percentage: 200 μg/mL, mean ± SD of triplicate
In short: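 Sodium nitroprusside (50 µL, 10 mmol) and 50 µL MeOH were added to 50 µL sample and incubated at 25 °C for 150 min. Then 100 µL Griess reagent was added for 5 min at room temperature, and absorbance was read at 542 nm. Blanks held sample, nitroprusside and MeOH without Griess reagent. Inhibition ratio was calculated from sample, blank and control absorbances; triplicate.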

[6] = ORAC assay; type: biochemical; conditions: Trolox equivalents
In short: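 Blank, Trolox standard or sample (20 µL) in 75 mM potassium phosphate buffer was plated in triplicate with 200 µL of 0.96 µM fluorescein and held at 37 °C for 20 min. AAPH was then added, and fluorescence decay (ex 485/em 538 nm) was recorded every 4.5 min for 2.5 h. Values were expressed as Trolox equivalents.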

[7] = system: Hep G2 cells; assay: CAA assay; type: cell-based; conditions: Homo sapiens, HepG2, read-out: CAA IC50
In short: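 Hep G2 cells seeded at 6 × 10^4 cells/well overnight, then washed three times with PBS. Cells were incubated at 37 °C in treatment medium containing extract at various concentrations plus 25 µM DCFH-DA, then washed with PBS. AAPH was added, and fluorescence (ex 485/em 538 nm) was read every 5 min for 1 h at 37 °C. IC50 is the concentration scavenging 50% of AAPH radicals; quercetin was the standard; triplicates.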

[8] = system: protease; assay: Determination of protease inhibition; type: biochemical; conditions: casein 1%, 25 °C, 10 minutes
In short: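 Samples prepared at 1–300 µg/mL; 50 µL was combined with 200 µL of 50 mM phosphate buffer, then protease and 1% casein substrate were added. The mixture was incubated at 25 °C for 10 min and stopped with 10% trichloroacetic acid. After 21 min it was centrifuged at 895 ×g for 5 min, and supernatant absorbance was read at 280 nm. IC50 as mean ± SD of three replicates.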

Row | SMILES | Hep G2 cells IC50 ([1]; MTT, 24 h treatment, mean ± SD) | DPPH IC50 [2] | ABTS IC50 [3] | FRAP IC50 [4] | NO scavenging ability percentage [5] | NO scavenging ability percentage ([5]; listed as oleanolic acid) | ORAC TE [6] | IC50 [7] | IC50 [1] | cytotoxic effect on the Hep G2 cell line (in words) ([1]; MTT) | Protease inhibition IC50 [8] | NO scavenging [5] | ORAC TE ([6]; listed as rosmarinic acid) | NO scavenging ability percentage ([5]; listed as ursolic acid)
1 | N.N.[Cl][Pt][Cl] [Cisplatin, reference compound] | 12.65 ± 0.78 µg/mL | – | – | – | – | – | – | – | – | – | – | – | – | –
2 | CC1(C)CC[C@]2(C(=O)O)CC[C@]3(C)C(=CC[C@@H]4[C@@]5(C)CC[C@H](O)C(C)(C)[C@@H]5CC[C@]43C)[C@@H]2C1 [Oleanolic acid] | – | >2000 µg/mL | >2000 µg/mL | 198.86 ± 1.49 µg/mL | 48.82 ± 0.91% | 48.82% | 0.46 TE | > 200 µg/mL | 123 ± 8.84 µg/mL (≈ 270 µM) | low antiproliferative effect | 28.0 ± 0.2 µg/mL | – | – | –
3 | O=c1c(O)c(-c2ccc(O)c(O)c2)oc2cc(O)cc(O)c12 [Quercetin, quercetin, reference compound] | – | 26.51 ± 0.06 µg/mL | 26.35 ± 0.03 µg/mL | 18.53 ± 0.12 µg/mL | 89.96 ± 0.01% | – | 1.06 TE | 38.9 ± 0.87 µg/mL (≈ 129 µM) | – | – | – | – | – | –
4 | O=C(/C=C/c1ccc(O)c(O)c1)O[C@H](Cc1ccc(O)c(O)c1)C(=O)O [Rosmarinic acid] | – | 28.39 ± 0.75 µg/mL | 39.52 ± 0.72 µg/mL | 31.87 ± 0.67 µg/mL | 71.44 ± 0.37% and 71.44 ± 1.04% | – | 0.60 TE | 171 µg/mL (≈ 475 µM) | 47.8 ± 5.87 µg/mL (≈ 133 µM) | – | 17.0 ± 0.3 µg/mL | 71.44 ± 1.04 µg/mL | 0.6 TE | –
5 | C[C@@H]1O[C@@H](OC[C@H]2O[C@@H](Oc3c(-c4ccc(O)c(O)c4)oc4cc(O)cc(O)c4c3=O)[C@H](O)[C@@H](O)[C@@H]2O)[C@H](O)[C@H](O)[C@H]1O [Rutin, Quercetin-3-O-rutoside] | – | 33.48 ± 0.52 µg/mL | 87.31 ± 0.68 µg/mL | 42.62 ± 0.86 µg/mL | 81.30 ± 0.37% | – | 0.83 TE | > 200 µg/mL | 63.9 ± 0.96 µg/mL (≈ 105 µM) | – | 22.4 ± 0.1 µg/mL | – | – | –
6 | C[C@H]1[C@H](C)CC[C@]2(C(=O)O)CC[C@]3(C)C(=CC[C@@H]4[C@@]5(C)CC[C@H](O)C(C)(C)[C@@H]5CC[C@]43C)[C@H]12 [Ursolic acid] | – | >2000 µg/mL | >2000 µg/mL | 298.51 ± 1.76 µg/mL | 55.52 ± 0.43% | – | 0.31 TE | 184 ± 9.25 µg/mL (≈ 402 µM) | > 200 µg/mL | – | 24.5 ± 0.1 µg/mL | – | – | 55.52%

From paper PMC12040637 (Iranian Biomedical Journal, 2024)
